{"data": "Measurements pooled from the literature", "organism": "Bacillus subtilis", "effect on": "microbial growth"}
{"SMILES": "CCCCCCCCCCCC(=O)OC[C@H]1O[C@@H](n2cc(C)c(=O)[nH]c2=O)C[C@@H]1OC(=O)c1ccc(C(C)(C)C)cc1", "assay": "broth dilution", "MIC": "1 µg/mL"}
{"SMILES": "CO[C@@H]1[C@@H](OC(N)=O)[C@@H](O)[C@H](Oc2ccc3c(O)c(NC(=O)c4ccc(O)c(CC=C(C)C)c4)c(=O)oc3c2C)OC1(C)C", "assay": "broth dilution", "test system": "ATCC6633", "MIC": "< 6.25 µM"}
{"SMILES": "CCCCCCCCCCCC(=O)C(F)(F)P(=O)(O)O", "test system": "ATCC23857", "MIC": "> 200 µg/mL"}
{"SMILES": "Cc1c(NN=C(C#N)C2=NC(=O)CS2)c(=O)n(-c2ccccc2)n1C", "assay": "broth dilution", "MIC": "0.98 µg/mL"}
{"SMILES": "CCC1C(=NOCc2cn(-c3ccccc3)nn2)CC(c2ccccc2)OC1c1ccccc1 (stereo not shown)", "assay": "broth dilution", "test system": "MTCC121", "conditions": "24 h", "MIC": "25 µg/mL"}
{"SMILES": "CCCCCCCCCCCCCCCC(=O)NP(=O)(O)O", "test system": "ATCC23857", "MIC": "> 200 µg/mL"}
{"SMILES": "Oc1cc(Cl)ccc1Oc1ccc(Cl)cc1Cl", "MIC": "1.8 µg/mL"}
{"SMILES": "CC1C(=NOCc2cn(-c3ccccc3)nn2)CC(c2ccccc2)OC1c1ccccc1 (stereo not shown)", "assay": "broth dilution", "test system": "MTCC121", "conditions": "24 h", "MIC": "50 µg/mL"}
{"SMILES": "CCCCCCCCCC(=O)N[C@@H](Cc1c[nH]c2ccccc12)C(=O)N[C@H](CC(N)=O)C(=O)N[C@@H](CC(=O)O)C(=O)N[C@@H]1C(=O)NCC(=O)N[C@@H](CCCN)C(=O)N[C@@H](CC(=O)O)C(=O)N[C@H](C)C(=O)N[C@@H](CC(=O)O)C(=O)NCC(=O)N[C@H](CO)C(=O)N[C@@H]([C@H](C)CC(=O)O)C(=O)N[C@@H](CC(=O)c2ccccc2N)C(=O)O[C@@H]1C", "assay": "broth dilution", "test system": "168", "MIC": "0.25 µg/mL"}
{"SMILES": "CCCCCCCC(=O)CP(=O)(O)O", "test system": "ATCC23857", "MIC": "> 200 µg/mL"}
